From ChEMBL document CHEMBL2034977, “Discovery of CX-6258. A Potent, Selective, and Orally Efficacious pan-Pim Kinases Inhibitor” (ACS Med Chem Lett, 2012)

Assays:
Assay type in all cases: ADME, organism-based; call rule not given here
[1] = Clearance in iv dosed mouse; conditions: in vivo
Procedure, shortened: (§1)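 Mouse pharmacokinetics after IV and oral dosing. Vehicle D5W. Clearance, volume of distribution, half-life, AUC over 0−24 h and oral bioavailability were derived. Each value is the average of four animals.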

[2] = Oral bioavailability in mouse; conditions: in vivo; procedure, shortened: as §1
[3] = Half life in iv dosed mouse; conditions: in vivo; procedure, shortened: as §1
[4] = AUC (0 to 24 hrs) in po dosed mouse; design: time < 24 hr, route oral; conditions: plasma; procedure, shortened: as §1
[5] = Volume of distribution in iv dosed mouse; conditions: in vivo; procedure, shortened: as §1
Mus musculus = species: Mus musculus; test: Drug metabolism in mouse assessed as formation of 3-((5-(3-(1,4-diazepane-1-carbonyl)phenyl)furan-2-yl)methylene)-5-chloroindolin-2-one; conditions: in vivo

clearance [1]: 35 mL/min/kg | bioavailability [2]: 23% | half-life [3]: 27 h | AUC(0-t) at 24 h [4]: 1020 ng·h/mL | Vd [5]: 85 L/kg | Drug metabolism (Mus musculus): Active
Structure (SMILES): CN1CCCN(C(=O)c2cccc(-c3ccc(/C=C4/C(=O)Nc5ccc(Cl)cc54)o3)c2)CC1
